In ChEMBL document CHEMBL1140844, “2-[(3-Methoxyphenylethyl)phenoxy]-based ABCB1 inhibitors: effect of different basic side-chains on their biological properties” (J Med Chem, 2008):

Columns and labels:
[1] = target: T1, Broad substrate specificity ATP-binding cassette transporter ABCG2 (Homo sapiens, UniProt Q9UNQ0); assay: Inhibition of ABCG2
T1 sequence (Q9UNQ0 whole entry): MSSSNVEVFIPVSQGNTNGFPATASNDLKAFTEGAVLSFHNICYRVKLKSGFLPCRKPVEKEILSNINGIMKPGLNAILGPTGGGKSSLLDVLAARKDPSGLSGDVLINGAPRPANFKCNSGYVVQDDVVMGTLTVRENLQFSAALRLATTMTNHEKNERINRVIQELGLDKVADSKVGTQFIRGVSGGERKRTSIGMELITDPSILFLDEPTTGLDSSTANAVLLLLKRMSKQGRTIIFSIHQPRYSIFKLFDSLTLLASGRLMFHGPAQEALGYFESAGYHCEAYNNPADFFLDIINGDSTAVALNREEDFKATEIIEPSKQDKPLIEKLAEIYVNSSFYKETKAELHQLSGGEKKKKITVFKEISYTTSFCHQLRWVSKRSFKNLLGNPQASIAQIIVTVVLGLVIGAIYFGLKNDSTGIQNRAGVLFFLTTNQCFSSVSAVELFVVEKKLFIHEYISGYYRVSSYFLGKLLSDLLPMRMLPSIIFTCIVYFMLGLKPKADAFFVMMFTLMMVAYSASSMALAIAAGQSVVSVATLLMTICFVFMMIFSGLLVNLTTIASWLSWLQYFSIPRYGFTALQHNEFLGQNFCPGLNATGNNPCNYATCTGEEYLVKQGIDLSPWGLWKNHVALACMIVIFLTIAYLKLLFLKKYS

[2] = target: T2, ATP-dependent translocase ABCB1 (Homo sapiens, UniProt P08183); assay: Inhibition of ABCB1
[3] = target: T3, 5-hydroxytryptamine receptor 1A (Homo sapiens, UniProt P08908); assay: Displacement of [3H]8-OH-DPAT from human cloned 5-HT1A receptor expressed in human HeLa cells; format: cell-based
T3 sequence (P08908 whole entry): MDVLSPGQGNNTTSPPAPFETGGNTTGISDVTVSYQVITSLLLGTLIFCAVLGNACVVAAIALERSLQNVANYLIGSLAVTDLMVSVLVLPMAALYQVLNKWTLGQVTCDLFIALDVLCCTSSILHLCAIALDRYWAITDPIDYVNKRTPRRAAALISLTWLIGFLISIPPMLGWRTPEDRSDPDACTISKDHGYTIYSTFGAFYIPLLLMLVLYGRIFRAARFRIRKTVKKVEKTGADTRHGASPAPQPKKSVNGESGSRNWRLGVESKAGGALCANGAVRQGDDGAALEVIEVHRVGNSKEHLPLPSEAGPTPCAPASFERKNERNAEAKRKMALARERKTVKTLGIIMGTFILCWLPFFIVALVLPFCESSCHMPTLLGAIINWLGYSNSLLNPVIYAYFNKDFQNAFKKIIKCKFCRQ
How it was run: (§1)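 Compounds at 0.1 nM–10 µM in 50 mM Tris-HCl pH 7.4, 5 mM MgSO4, 120 min at 37 °C. Filtered on PEI-soaked GF/C. Nonspecific binding with 10 µM 8-OH-DPAT. […] Mean of three experiments, triplicate samples.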

[4] = target: T2, ATP-dependent translocase ABCB1; assay: Inhibition of ABCB1 in human Caco-2 cells assessed as ATPase activation at 100 uM after 2 hrs; format: cell-based; details: caco-2, 2 h
How it was run: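 Caco-2 cells seeded at 2 × 10⁴ cells/well and held overnight at 37 °C, 5% CO2. Exposed to compound in complete medium for 2 h at 37 °C. Cells then lysed and ATP read by luciferase luminescence after 10 min dark adaptation. Tested at 100 µM; a positive response is reported as a percentage.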

D(2) dopamine receptor [5] = target: T4, D(2) dopamine receptor (Homo sapiens, UniProt P14416); assay: Displacement of [3H]spiroperidol from human cloned dopaminergic D2 receptor expressed in rat C6 cells; format: cell-based
D(2) dopamine receptor [6] = target: T4, D(2) dopamine receptor; assay: Displacement of [3H]spiroperidol from human cloned dopaminergic D2 receptor expressed in rat C6 cells at 10 uM; format: cell-based
How it was run: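 Buffer was 50 mM Tris, 10 mM MgCl2, 1 mM EDTA, pH 7.4. Incubated 60 min at 27 °C, then filtered on PEI-soaked GF/C. Nonspecific binding with 10 µM haloperidol.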

[7] = target: T5, 5-hydroxytryptamine receptor 1A (Homo sapiens) (UniProt P08908); assay: Displacement of [3H]8-OH-DPAT from human cloned 5-HT1A receptor expressed in human HeLa cells at 10 uM; format: cell-based; how it was run: as §1
T5 sequence (whole entry): T3 sequence (P08908 whole entry)

[8] = target: T2, ATP-dependent translocase ABCB1; assay: Inhibition of ABCB1-mediated [3H]vinblastine transportation in human Caco-2 cells; format: cell-based
How it was run: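 Caco-2 monolayers grown 21 days (TEER >800 Ω × cm²). 20 nM [3H]vinblastine added to the basolateral side with or without compound (200 nM–400 µM) for 120 min at 37 °C. Appearance on the apical side measured by scintillation counting. IC50 from nonlinear fit. Mean of three experiments, triplicate samples.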

Caco-2 = assay: Ratio of apparent permeability from basolateral to apical over apical to basolateral side of human Caco-2 cells after 120 mins by UV-visible spectroscopy; details: caco-2, 2 h
ABCB1 = ABCB1 (Homo sapiens, UniProt P08183); assay: Activation of ABCB1 in human Caco-2 cells assessed as ATPase activation at 100 uM after 2 hrs
[9] = target: T2, ATP-dependent translocase ABCB1; assay: Inhibition of ABCB1 transfected in MDCK cells assessed as increase in calcein-AM accumulation; format: cell-based

T4 sequence (P14416 whole entry): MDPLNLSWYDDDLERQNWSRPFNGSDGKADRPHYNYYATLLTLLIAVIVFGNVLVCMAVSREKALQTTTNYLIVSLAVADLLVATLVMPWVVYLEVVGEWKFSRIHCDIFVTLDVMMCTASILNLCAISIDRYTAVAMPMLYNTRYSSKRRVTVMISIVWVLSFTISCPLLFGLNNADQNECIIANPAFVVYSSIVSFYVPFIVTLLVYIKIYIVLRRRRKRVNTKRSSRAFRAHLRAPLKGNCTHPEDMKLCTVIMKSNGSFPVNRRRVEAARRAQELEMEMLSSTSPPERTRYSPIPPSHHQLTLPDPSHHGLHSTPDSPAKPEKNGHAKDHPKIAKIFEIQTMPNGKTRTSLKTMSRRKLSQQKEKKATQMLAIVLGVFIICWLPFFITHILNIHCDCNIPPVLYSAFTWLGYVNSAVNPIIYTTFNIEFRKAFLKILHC
T2 sequence (P08183 whole entry): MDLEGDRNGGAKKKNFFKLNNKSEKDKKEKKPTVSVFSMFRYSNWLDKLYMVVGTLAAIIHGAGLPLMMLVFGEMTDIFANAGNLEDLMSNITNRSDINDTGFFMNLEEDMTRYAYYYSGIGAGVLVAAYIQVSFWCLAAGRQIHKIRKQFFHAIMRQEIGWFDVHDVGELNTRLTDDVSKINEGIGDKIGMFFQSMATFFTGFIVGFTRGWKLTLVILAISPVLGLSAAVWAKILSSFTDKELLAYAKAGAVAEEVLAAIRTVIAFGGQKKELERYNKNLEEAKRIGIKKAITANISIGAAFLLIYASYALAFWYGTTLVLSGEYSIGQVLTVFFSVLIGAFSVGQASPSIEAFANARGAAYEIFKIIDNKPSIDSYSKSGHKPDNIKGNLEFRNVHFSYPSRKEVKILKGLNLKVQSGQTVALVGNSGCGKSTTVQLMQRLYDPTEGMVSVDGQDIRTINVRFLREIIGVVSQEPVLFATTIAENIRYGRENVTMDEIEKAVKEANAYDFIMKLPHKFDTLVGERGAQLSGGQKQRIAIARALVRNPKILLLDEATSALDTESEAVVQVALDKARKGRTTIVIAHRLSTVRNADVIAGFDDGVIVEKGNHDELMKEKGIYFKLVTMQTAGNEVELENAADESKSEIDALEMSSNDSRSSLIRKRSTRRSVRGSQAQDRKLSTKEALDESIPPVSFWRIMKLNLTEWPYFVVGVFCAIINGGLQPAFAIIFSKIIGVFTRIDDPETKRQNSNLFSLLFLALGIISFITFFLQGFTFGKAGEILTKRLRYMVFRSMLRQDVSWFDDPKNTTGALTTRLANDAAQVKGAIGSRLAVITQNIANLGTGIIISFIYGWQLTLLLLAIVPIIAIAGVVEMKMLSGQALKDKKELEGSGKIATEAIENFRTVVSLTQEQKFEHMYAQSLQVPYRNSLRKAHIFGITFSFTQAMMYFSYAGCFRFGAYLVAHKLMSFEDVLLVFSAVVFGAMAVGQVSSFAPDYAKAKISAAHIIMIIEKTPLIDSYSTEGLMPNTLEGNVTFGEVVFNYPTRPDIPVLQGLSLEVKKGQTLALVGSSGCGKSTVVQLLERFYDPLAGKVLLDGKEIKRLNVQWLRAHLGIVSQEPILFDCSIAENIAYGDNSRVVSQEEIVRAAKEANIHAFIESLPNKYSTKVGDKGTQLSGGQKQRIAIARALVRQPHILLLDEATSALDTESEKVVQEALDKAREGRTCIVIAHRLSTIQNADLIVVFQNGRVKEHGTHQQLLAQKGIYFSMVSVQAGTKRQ
Sequence of ABCB1 (P08183 whole entry): as above

IC50 [1]	IC50 [2]	Ki [3]	Activity [4]	Ki (D(2) dopamine receptor [5])	IC50 [8]	Ratio (Caco-2)	Compound	inhibition (D(2) dopamine receptor [6])	inhibition [7]	activation at 2 h, 100 µM (ABCB1)	IC50 [9]
–	–	1.33 µM	Not Active	> 1 µM	–	–	COc1cccc(CCc2ccccc2OCCCCN2CCc3ccccc3C2)c1	48%	–	–	–
–	–	0.8 µM	–	0.655 µM	–	–	COc1cccc(CCc2ccccc2OCCCN2CCN(c3ccc(F)cc3)CC2)c1	–	–	38%	–
–	–	2.87 µM	Not Active	1.41 µM	6.5 µM	4.4	COc1cccc(CCc2ccccc2OCCCN2CCN(c3cccc(C(F)(F)F)c3)CC2)c1	–	–	–	–
–	–	1.24 µM	–	0.427 µM	25 µM	6.8	COc1cccc(CCc2ccccc2OCCN2CCN(c3ccccc3OC)CC2)c1	–	–	10%	–
–	–	1.41 µM	Not Active	> 1 µM	40 µM	2.6	COc1cccc(CCc2ccccc2OCCN2CCN(c3cccc(C(F)(F)F)c3)CC2)c1	31%	–	–	–
–	–	0.656 µM	Not Active	0.629 µM	–	–	COc1cccc(CCc2ccccc2OCCN2CCN(c3ncccn3)CC2)c1	–	–	–	–
–	–	0.756 µM	–	0.0063 µM	14 µM	8.1	COc1cccc(CCc2ccccc2OCCCN2CCN(c3ccccc3OC)CC2)c1	–	–	20%	–
–	–	1.13 µM	Not Active	0.298 µM	2.5 µM	6.8	COc1cccc(CCc2ccccc2OCCCN2CCN(c3cccc(Cl)c3)CC2)c1	–	–	–	–
–	–	0.686 µM	Not Active	> 1 µM	3.2 µM	3.6	COc1cccc(CCc2ccccc2OCCN2CCN(c3cccc(Cl)c3)CC2)c1	43%	–	–	–
–	–	1.31 µM	Not Active	> 1 µM	12 µM	7.2	COc1cccc(CCc2ccccc2OCCN2CCc3ccccc3C2)c1	35%	–	–	–
–	–	1.12 µM	Not Active	0.114 µM	0.5 µM	6.3	COc1cccc(CCc2ccccc2OCCCN2CCc3ccccc3C2)c1	–	–	–	1.14 µM
–	–	1.09 µM	–	0.067 µM	5.8 µM	3.9	COc1cccc(CCc2ccccc2OCCCCN2CCN(c3ccccc3OC)CC2)c1	–	–	54%	–
–	–	0.783 µM	–	> 1 µM	10 µM	2.2	COc1cccc(CCc2ccccc2OCCN2CCN(c3ccc(F)cc3)CC2)c1	38%	–	10%	–
–	–	0.331 µM	Not Active	0.02 µM	1.2 µM	131	COc1cccc(CCc2ccccc2OCCCN2CCN(c3ncccn3)CC2)c1	–	–	–	–
–	–	1.31 µM	Not Active	> 1 µM	1.8 µM	5.1	COc1cccc(CCc2ccccc2OCCCCN2CCN(c3cccc(Cl)c3)CC2)c1	35%	–	–	–

The remaining lines, values behind:

Compound	IC50 [1]	IC50 [2]	Ki [3]	Activity [4]	Ki (D(2) dopamine receptor [5])	IC50 [8]	Ratio (Caco-2)	inhibition (D(2) dopamine receptor [6])	inhibition [7]	activation at 2 h, 100 µM (ABCB1)	IC50 [9]
COc1cccc(CCc2ccccc2OCc2cccc(OC)c2OC)c1	120 µM	–	–	–	–	–	–	–	–	–	–
COc1cccc(CCc2ccccc2NCc2ccc(OC)c(OC)c2)c1	0.5 µM	0.18 µM	–	–	–	–	–	–	–	–	–
COc1cccc(CCc2ccccc2OCCCCCN2CCN(C)CC2)c1	–	–	> 5 µM	Not Active	> 1 µM	6.82 µM	2.5	26%	24%	–	–
COc1cc2c(cc1OC)CN(CCc1ccc(NC(=O)c3cccc4c(=O)c5cccc(OC)c5[nH]c34)cc1)CC2	–	–	–	Not Active	–	–	–	–	–	–	–
COc1cccc(CCc2ccccc2OCCCCCN2CCc3ccccc3C2)c1	–	–	> 5 µM	Not Active	> 1 µM	3.17 µM	7.3	16%	15%	–	–
COc1cccc(CCc2ccccc2OCCCCN2CCN(C)CC2)c1	–	–	> 5 µM	Not Active	> 1 µM	0.15 µM	6.3	14%	38%	–	4.78 µM
COc1cccc(CCc2ccccc2OCCCN2CCc3cc(OC)c(OC)cc3C2)c1	–	–	> 5 µM	Not Active	> 1 µM	0.14 µM	4.3	35%	36%	–	0.09 µM
COc1cccc(CCc2ccccc2OCCCCN2CCc3cc(OC)c(OC)cc3C2)c1	–	–	> 5 µM	Not Active	> 1 µM	0.19 µM	5.8	40%	18%	–	0.16 µM
COc1cccc(CCc2ccccc2OCCCCN2CCN(c3ccc(F)cc3)CC2)c1	–	–	> 5 µM	–	1.32 µM	–	–	–	47%	25%	–
COc1cccc(CCc2ccccc2OCCCCCN2CCN(c3cccc(Cl)c3)CC2)c1	–	–	> 5 µM	Not Active	> 1 µM	–	–	25%	14%	–	–
COc1cccc(CCc2ccccc2OCCCN2CCN(C)CC2)c1	–	–	> 5 µM	Not Active	0.565 µM	2.5 µM	4.7	–	40%	–	–
COc1cccc(CCc2ccccc2OCCCCCN2CCN(c3ccc(F)cc3)CC2)c1	–	–	> 5 µM	–	0.847 µM	–	–	–	27%	40%	–
COc1cccc(CCc2ccccc2OCCCCCN2CCc3cc(OC)c(OC)cc3C2)c1	–	–	> 5 µM	–	> 1 µM	0.35 µM	4.9	18%	22%	20%	0.11 µM
COc1cccc(CCc2ccccc2OCCCCCN2CCN(c3ccccc3OC)CC2)c1	–	–	> 5 µM	–	> 1 µM	1.27 µM	5.2	35%	14%	15%	–
COc1cccc(CCc2ccccc2OCCCCCN2CCN(c3ncccn3)CC2)c1	–	–	> 5 µM	Not Active	> 1 µM	1.72 µM	7.1	24%	38%	–	–
COc1cccc(CCc2ccccc2OCCN2CCN(C)CC2)c1	–	–	> 5 µM	Not Active	0.178 µM	0.8 µM	6.8	–	48%	–	7.76 µM
COc1cccc(CCc2ccccc2OCCN2CCc3cc(OC)c(OC)cc3C2)c1	–	–	> 5 µM	–	> 1 µM	0.75 µM	6.4	12%	26%	55%	0.78 µM
